Experimental data from ChEMBL document CHEMBL1129424, “Heterocyclic amides: inhibitors of acyl-CoA:cholesterol O-acyl transferase with hypocholesterolemic activity in several species and antiatherosclerotic activity in the rabbit” (J Med Chem, 1996).
Values belong to the compound of their own block, whether it stands above or below them.

Tests used:
Rattus norvegicus [1] = species on record: Rattus norvegicus; assay: Compound was tested for the percent change in total cholesterol (TC) by chronic rat model; format: functional
[2] = target: T1, Sterol O-acyltransferase 1 (Rattus norvegicus, UniProt O70536); assay: Inhibition of Acyl coenzyme A:cholesterol acyltransferase 1 from rat liver microsomes
T1 sequence (O70536 whole entry): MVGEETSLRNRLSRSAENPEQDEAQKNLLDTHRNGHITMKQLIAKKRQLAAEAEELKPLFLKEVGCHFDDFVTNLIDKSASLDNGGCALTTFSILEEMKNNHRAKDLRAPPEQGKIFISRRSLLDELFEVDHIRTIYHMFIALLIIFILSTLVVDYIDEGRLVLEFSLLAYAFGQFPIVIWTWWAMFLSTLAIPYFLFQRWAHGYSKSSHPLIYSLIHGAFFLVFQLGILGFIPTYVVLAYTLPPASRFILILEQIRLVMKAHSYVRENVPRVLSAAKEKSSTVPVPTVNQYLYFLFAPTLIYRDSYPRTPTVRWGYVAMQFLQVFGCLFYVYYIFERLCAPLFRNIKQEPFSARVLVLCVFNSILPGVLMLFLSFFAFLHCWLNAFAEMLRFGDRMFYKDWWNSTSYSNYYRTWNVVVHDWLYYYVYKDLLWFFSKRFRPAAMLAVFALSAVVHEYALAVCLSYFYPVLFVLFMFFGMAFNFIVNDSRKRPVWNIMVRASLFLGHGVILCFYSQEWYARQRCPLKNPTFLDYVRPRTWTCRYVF
Method in brief: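 Microsomes isolated from livers of cholesterol-fed rats were incubated with compound and [1-14C]oleoyl-CoA to measure ACAT inhibition; IC50 reported in μM.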

Rattus norvegicus [3] = assay: Percent change in total cholesterol in the acute cholesterol-fed rat model (APCC) of hypercholesterolemia at 3 mg/Kg; format: functional
Method in brief: (§1)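 Acute rat model: compound given by gavage at 30 or 3 mg/kg in 1.5% carboxymethylcellulose/0.2% Tween-20 in water (3-4 pm). Rats then fed overnight a diet with 5.5% peanut oil, 1.5% cholesterol, 0.5% cholic acid. Result is percent decrease in plasma total cholesterol versus controls.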

Rattus norvegicus [4] = assay: Percent change in total cholesterol in the acute cholesterol-fed rat model (APCC) of hypercholesterolemia at 30 mg/Kg; format: functional; method in brief: as §1
[5] = Acyl coenzyme A:cholesterol acyltransferase inhibition in cell culture measured in murine IC-21 macrophages.
Method in brief: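 Murine IC-21 macrophages preincubated 16 h in serum-free DMEM with albumin (20 μM) and phosphatidylserine/cholesterol vesicles; then compound in DMSO for 1 h, then 14C-sodium oleate added for 4 more h. Lipids extracted in hexane/2-propanol with [14C]cholesterol internal standard; neutral lipids separated by TLC, phosphorimaged; protein by Lowry. IC50 is the concentration giving 50% inhibition.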

[6] = target: T2, Sterol O-acyltransferase 1 (Rattus norvegicus) (UniProt O70536); assay: Inhibition of rat liver microsomal Acyl coenzyme A:cholesterol acyltransferase 1 from rabbit plasma after an oral dose of 25 mg/kg; format: cell-free
T2 sequence (whole entry): T1 sequence (O70536 whole entry)
Method in brief: (§2)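 Male New Zealand white rabbits conditioned to meal feeding for 1 week, then given a meal containing drug at 25 mg/kg in 3% peanut oil/3% coconut oil vehicle. Plasma was sampled at 0, 1, 2 and 4 h and extracted into hexane, then redissolved in chloroform/methanol (2:1). It was assayed for liver microsomal ACAT inhibition against standards of compound spiked into rabbit plasma in DMSO.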

[7] = target: T2, Sterol O-acyltransferase 1 (Rattus norvegicus); assay: Compound at 25 mg/Kg was tested for the inhibition of rat liver microsomal Acyl coenzyme A:cholesterol acyltransferase 1 in plasma drawn from chow fed rabbits; format: cell-free; method in brief: as §2
Oryctolagus cuniculus [8] = assay: Percent change in plasma triglyceride levels at dose 1 mg/Kg in rabbits; format: functional
Method in brief: (§3)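 Injured cholesterol-fed rabbits: diet of 0.5% cholesterol, 3% peanut oil, 3% coconut oil for 9 weeks (1 week before, 8 weeks after surgery), producing thoracic aortic and iliac-femoral lesions. Doses 1, 5 or 25 mg/kg. Thoracic aortic lesion coverage, plasma total cholesterol and triglycerides given as percent change versus control; Student's t-test, p < 0.05.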

Oryctolagus cuniculus [9] = assay: Percent change in plasma triglyceride levels at dose 25 mg/Kg in rabbits; format: functional; method in brief: as §3
[10] = target: T2, Sterol O-acyltransferase 1 (Rattus norvegicus); assay: Compound at 1 mg/Kg was tested for the inhibition of rat liver microsomal Acyl coenzyme A:cholesterol acyltransferase 1 in plasma drawn from chow fed rabbits; format: cell-free
Oryctolagus cuniculus [11] = assay: Percent change in TC relative to untreated controls at 25 mg/Kg in cholesterol fed rabbits (CFR)
Canis familiaris = assay: CDOG represents the C-fed female Beagle dog model, data expressed as percent change in TC relative to untreated controls at compound concentration of 10 mg/Kg; format: functional, Canis lupus familiaris
Method in brief: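 Cholesterol-fed female Beagle dogs given bulk drug in capsules daily before meals for 1 week at 10 mg/kg. Plasma total cholesterol compared before and after treatment.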

Oryctolagus cuniculus [12] = assay: Percent change in plasma total cholesterol at dose 5 mg/Kg in rabbits; format: functional; method in brief: as §3
Oryctolagus cuniculus [13] = assay: Percent change in plasma total cholesterol at dose 1 mg/Kg in rabbits; format: functional; method in brief: as §3
Oryctolagus cuniculus [14] = assay: Percent change in lesion coverage relative to control in the thoracic aorta at dose 1 mg/Kg in rabbits; format: functional; method in brief: as §3
Oryctolagus cuniculus [15] = assay: Percent change in lesion coverage relative to control in the thoracic aorta at dose 25 mg/Kg in rabbits; format: functional; method in brief: as §3
Oryctolagus cuniculus [16] = assay: Percent change in plasma total cholesterol at dose 25 mg/Kg in rabbits; format: functional; method in brief: as §3
Oryctolagus cuniculus [17] = assay: Percent change in lesion coverage relative to control in the thoracic aorta at dose 5 mg/Kg in rabbits; format: functional; method in brief: as §3
Oryctolagus cuniculus [18] = assay: Percent change in plasma triglyceride levels at dose 5 mg/Kg in rabbits; format: functional; method in brief: as §3
[19] = target: T2, Sterol O-acyltransferase 1 (Rattus norvegicus); assay: Compound at 5 mg/Kg was tested for the inhibition of rat liver microsomal Acyl coenzyme A:cholesterol acyltransferase 1 in plasma drawn from chow fed rabbits; format: cell-free
Oryctolagus cuniculus [20] = assay: Percent change in TC relative to untreated controls at 5 mg/Kg in cholesterol fed rabbits (CFR)

Structure (SMILES): CCCCCCCCCCCCc1nnc(C(C(=O)Nc2c(OC)cc(OC)cc2OC)c2ccccc2)o1 (stereo not given)
- CPCC (Rattus norvegicus [1]): -39
- IC50 [2]: 17 nM
- DeltaTC (Rattus norvegicus [3]): -64%
- DeltaTC (Rattus norvegicus [4]): -57%
- IC50 [5]: 48 nM
- inhibition [6]: 21%

Structure (SMILES): CCCCCCCCCCCCc1cc(C(C(=O)Nc2c(OC)cc(OC)cc2OC)c2ccccc2)on1 (stereo not given)
- inhibition [7]: 94%
- DeltaTC (Oryctolagus cuniculus [8]): 1%
- DeltaTC (Oryctolagus cuniculus [9]): 168%
- inhibition [10]: 0%
- DeltaTC (Oryctolagus cuniculus [11]): -76%
- CDOG (Canis familiaris): -44
- DeltaTC (Oryctolagus cuniculus [12]): -32%
- DeltaTC (Oryctolagus cuniculus [13]): -26%
- Activity (Oryctolagus cuniculus [14]): -53%
- CPCC (Rattus norvegicus [1]): -65
- Activity (Oryctolagus cuniculus [15]): -32%
- IC50 [2]: 15 nM
- DeltaTC (Oryctolagus cuniculus [16]): -26%
- Activity (Oryctolagus cuniculus [17]): -46%
- DeltaTC (Rattus norvegicus [3]): -68%
- DeltaTC (Rattus norvegicus [4]): -68%
- IC50 [5]: 170 nM
- DeltaTG (Oryctolagus cuniculus [18]): 111%
- inhibition [19]: 46%
- DeltaTC (Oryctolagus cuniculus [20]): -64%
- inhibition [6]: 94%

Structure (SMILES): CCCCCCCCCCCCc1cc(C(C(=O)Nc2ccc(F)cc2F)c2ccccc2)no1 (stereo not given)
- IC50 [2]: 100 nM
- DeltaTC (Rattus norvegicus [4]): -29%

Structure (SMILES): CCCCCCCCCCCCc1cc(C(C(=O)Nc2c(C(C)C)cccc2C(C)C)c2ccccc2)no1 (stereo not given)
- IC50 [2]: 24 nM

Structure (SMILES): CCCCCCCCCCCCc1cn(C(C(=O)Nc2c(OC)cc(OC)cc2OC)c2ccccc2)nn1 (stereo not given)
- IC50 [2]: 22 nM
- DeltaTC (Rattus norvegicus [3]): -66%
- DeltaTC (Rattus norvegicus [4]): -69%
- IC50 [5]: 54 nM
- inhibition [6]: 12%

Structure (SMILES): CCCCCCCCCCCCc1cnn(C(C(=O)Nc2c(OC)cc(OC)cc2OC)c2ccccc2)c1 (stereo not given)
- IC50 [2]: 46 nM
- DeltaTC (Rattus norvegicus [3]): -59%
- DeltaTC (Rattus norvegicus [4]): -72%

Structure (SMILES): CCCCCCCCCCC(C)(C)C(=O)Nc1c(OC)cc(OC)cc1OC [CL-976]
- DeltaTC (Oryctolagus cuniculus [9]): -7%
- Activity (Oryctolagus cuniculus [15]): -41%
- DeltaTC (Oryctolagus cuniculus [16]): -24%

Structure (SMILES): CCCCCCCCCCCCc1cn(C(C(=O)Nc2c(OC)cc(OC)cc2OC)c2ccccc2)cn1 (stereo not given)
- IC50 [2]: 110 nM
- DeltaTC (Rattus norvegicus [3]): -43%
- DeltaTC (Rattus norvegicus [4]): -62%

Structure (SMILES): CCCCCCCCCCCCc1cc(C2(C(=O)Nc3c(OC)cc(OC)cc3OC)CCCC2)no1
- IC50 [2]: 100 nM
- DeltaTC (Rattus norvegicus [4]): -29%

Structure (SMILES): CCCCCCCCCCCCc1cc(CC(=O)Nc2c(OC)cc(OC)cc2OC)on1
- IC50 [2]: 32 nM
- DeltaTC (Rattus norvegicus [3]): -42%
- DeltaTC (Rattus norvegicus [4]): -59%

Structure (SMILES): CCCCCCCCCCCCc1cc(C(C(=O)Nc2c(C(C)C)cccc2C(C)C)c2ccccc2)on1 (stereo not given)
- IC50 [2]: 19 nM
- DeltaTC (Rattus norvegicus [3]): -10%
- DeltaTC (Rattus norvegicus [4]): -52%

More lines, in order of falling IC50 [2], values ahead:

- IC50 [2]: 150 nM
Structure (SMILES): CCCCCCCCCCCCc1cc(C(C)(C)C(=O)Nc2c(OC)cc(OC)cc2OC)no1
- DeltaTC (Rattus norvegicus [4]): -40%

- IC50 [2]: 51 nM
Structure (SMILES): CCCCCCCCCCCCc1cc(C(C(=O)Nc2ccc(F)cc2F)c2ccccc2)on1 (stereo not given)
- DeltaTC (Rattus norvegicus [4]): -50%

- IC50 [2]: 31 nM
Structure (SMILES): CCCCCCCCCCCCc1noc(C(C(=O)Nc2c(OC)cc(OC)cc2OC)c2ccccc2)n1 (stereo not given)
- DeltaTC (Rattus norvegicus [3]): -58%
- DeltaTC (Rattus norvegicus [4]): -60%

- IC50 [2]: 31 nM
Structure (SMILES): CCCCCCCCCCCCc1nc(C(C(=O)Nc2c(OC)cc(OC)cc2OC)c2ccccc2)no1 (stereo not given)
- DeltaTC (Rattus norvegicus [3]): -56%
- DeltaTC (Rattus norvegicus [4]): -54%

- inhibition [7]: 92%
- inhibition [10]: 0%
- IC50 [2]: 22 nM
- IC50 [5]: 310 nM
- inhibition [19]: 68%
- inhibition [6]: 92%
Structure (SMILES): CCCCCCCCCCCCc1cc(C(C(=O)Nc2c(OC)cc(OC)cc2OC)c2ccccc2)no1 (stereo not given)
- DeltaTC (Oryctolagus cuniculus [8]): 24%
- DeltaTC (Oryctolagus cuniculus [9]): 157%
- CDOG (Canis familiaris): -44
- DeltaTC (Oryctolagus cuniculus [12]): -27%
- DeltaTC (Oryctolagus cuniculus [13]): -17%
- Activity (Oryctolagus cuniculus [14]): -20%
- CPCC (Rattus norvegicus [1]): -61
- Activity (Oryctolagus cuniculus [15]): -36%
- DeltaTC (Oryctolagus cuniculus [16]): -27%
- Activity (Oryctolagus cuniculus [17]): -29%
- DeltaTC (Rattus norvegicus [3]): -50%
- DeltaTC (Rattus norvegicus [4]): -72%
- DeltaTG (Oryctolagus cuniculus [18]): 66%
- DeltaTC (Oryctolagus cuniculus [20]): -66%

- IC50 [2]: 14 nM
Structure (SMILES): CCCCCCCCCCCCc1nnc(C(C(=O)Nc2c(C(C)C)cccc2C(C)C)c2ccccc2)o1 (stereo not given)
- DeltaTC (Rattus norvegicus [3]): -23%
- DeltaTC (Rattus norvegicus [4]): -64%
